{"source": "ChEMBL document CHEMBL4049394", "about": "“Desing and synthesis of potent anti-Trypanosoma cruzi agents new thiazoles derivatives which induce apoptotic parasite death” (Eur J Med Chem, 2017)", "key": {"[1]": {"system": "Trypanosoma cruzi", "test": "Antitrypanosomal activity against bloodstream trypomastigote stage of Trypanosoma cruzi Y infected in monkey LLC-MK2 cells measured after 24 hrs by neubauer chamber method", "assay_type": "functional", "details": "LLC-MK2, in Primates", "procedure,_shortened": "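Y strain trypomastigotes taken from LLC-MK2 culture supernatant and held in RPMI-1640 with 10% FBS. Seeded at 4×10^5 cells/well and treated in triplicate for 24 h at 37 °C, 5% CO2. Motile parasites counted in a Neubauer chamber against untreated wells. IC50 by nonlinear regression from at least seven concentrations. Experiment repeated; SD < 10% of mean required.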"}, "[2]": {"system": "Trypanosoma cruzi", "test": "Antitrypanosomal activity against Trypanosoma cruzi Dm28c epimastigotes measured after 4 to 5 days by neubauer chamber method", "assay_type": "functional", "procedure,_shortened": "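Dm28c epimastigotes in LIT with 10% FBS, 1% hemin and gentamycin at 27 °C. Seeded at 10^6 cells/well and treated in triplicate for 4 days (table footnote: 5 days). Parasites counted in a Neubauer chamber against untreated wells as 100%. IC50 by nonlinear regression from at least five concentrations. Experiment repeated; only values with SD < 10% of mean kept.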"}, "[3]": {"test": "Cytotoxicity against mouse J774A.1 cells after 24 to 72 hrs by MTT assay", "assay_type": "cell-based, J774.A1", "details": "read-out: MNCC", "procedure,_shortened": "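J774A.1 macrophages in DMEM with 10% heat-inactivated FBS at 37 °C, 5% CO2. Seeded at 1×10^5 cells/well, 24 h preincubation, then compounds at 1–100 µg/mL for 72 h (table footnote: viability at 24 h). MTT 2 h, formazan dissolved in DMSO, absorbance read at 570 nm. Highest non-cytotoxic concentration reported.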"}, "[4]": {"test": "Selectivity index, ratio of highest non-cytotoxic concentration for mouse J774A.1 cells to CC50 for bloodstream trypomastigote stage of Trypanosoma cruzi Y infected in monkey LLC-MK2 cells", "assay_type": "toxicity, cell-based", "details": "read-out: Selectivity Index", "procedure,_shortened": "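Selectivity index is the highest non-cytotoxic concentration in J774A.1 macrophages divided by the 50% value against Y strain trypomastigotes measured after 24 h.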"}, "[5]": {"system": "Trypanosoma cruzi", "test": "Induction of apoptosis in bloodstream trypomastigote stage of Trypanosoma cruzi Y infected in monkey LLC-MK2 cells assessed as necrotic cells at 5 uM measured after 24 hrs by Annexin-V-FITC/propidium iodide staining based flow cytometric method (reference value: 0.014%)", "assay_type": "functional"}, "[6]": {"system": "Trypanosoma cruzi", "test": "Induction of apoptosis in bloodstream trypomastigote stage of Trypanosoma cruzi Y infected in monkey LLC-MK2 cells assessed as necrotic cells at 2.5 uM measured after 24 hrs by Annexin-V-FITC/propidium iodide staining based flow cytometric method (reference value: 0.014%)", "assay_type": "functional"}, "[7]": {"system": "Trypanosoma cruzi", "test": "Induction of apoptosis in bloodstream trypomastigote stage of Trypanosoma cruzi Y infected in monkey LLC-MK2 cells assessed as late apoptotic cells at 2.5 uM measured after 24 hrs by Annexin-V-FITC/propidium iodide staining based flow cytometric method (reference value: 0.27%)", "assay_type": "functional"}, "[8]": {"system": "Trypanosoma cruzi", "test": "Induction of apoptosis in bloodstream trypomastigote stage of Trypanosoma cruzi Y infected in monkey LLC-MK2 cells assessed as early apoptotic cells at 2.5 uM measured after 24 hrs by Annexin-V-FITC/propidium iodide staining based flow cytometric method (reference value: 0.31%)", "assay_type": "functional"}, "[9]": {"system": "Trypanosoma cruzi", "test": "Induction of apoptosis in bloodstream trypomastigote stage of Trypanosoma cruzi Y infected in monkey LLC-MK2 cells assessed as late apoptotic cells at 5 uM measured after 24 hrs by Annexin-V-FITC/propidium iodide staining based flow cytometric method (reference value: 0.27%)", "assay_type": "functional"}, "[10]": {"system": "Trypanosoma cruzi", "test": "Induction of apoptosis in bloodstream trypomastigote stage of Trypanosoma cruzi Y infected in monkey LLC-MK2 cells assessed as early apoptotic cells at 5 uM measured after 24 hrs by Annexin-V-FITC/propidium iodide staining based flow cytometric method (reference value: 0.31%)", "assay_type": "functional"}, "[11]": {"system": "Trypanosoma cruzi", "test": "Potency index, ratio of benznidazole CC50 to compound CC50 for bloodstream trypomastigote stage of Trypanosoma cruzi Y infected in monkey LLC-MK2 cells", "assay_type": "functional"}, "[12]": {"system": "Trypanosoma cruzi", "test": "Potency index, ratio of benznidazole CC50 to compound CC50 for Trypanosoma cruzi Dm28c epimastigotes", "assay_type": "functional"}, "[13]": {"target": "Cruzipain (Trypanosoma cruzi) (UniProt P25779)", "sequence (P25779 123-467 limits assumed)": "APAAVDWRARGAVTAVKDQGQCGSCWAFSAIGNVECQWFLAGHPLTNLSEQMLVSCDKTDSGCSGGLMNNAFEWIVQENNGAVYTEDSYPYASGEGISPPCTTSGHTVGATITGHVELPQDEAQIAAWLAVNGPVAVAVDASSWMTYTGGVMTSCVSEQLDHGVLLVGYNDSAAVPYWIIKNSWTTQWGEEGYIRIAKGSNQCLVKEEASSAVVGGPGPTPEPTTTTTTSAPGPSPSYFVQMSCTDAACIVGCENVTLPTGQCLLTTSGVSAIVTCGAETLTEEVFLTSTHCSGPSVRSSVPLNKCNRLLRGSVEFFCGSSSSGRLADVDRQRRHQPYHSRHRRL", "test": "Inhibition of Trypanosoma cruzi cruzain at 50 uM using Z-phe-Arg-aminomethylcoumarin as substrate pretreated for 10 mins measured for 5 mins by fluorometric method relative to control", "procedure,_shortened": "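Cruzain at 0.5 nM in 0.1 M sodium acetate pH 5.5 with 0.1 mM β-mercaptoethanol and 0.01% Triton X-100. Compound screened at 50 µM after a 10-min preincubation with enzyme, then 2.5 µM Z-FR-AMC added. AMC fluorescence (ex 340/em 440 nm) followed for 5 min. Activity taken from initial rates relative to a DMSO control. Two independent experiments, each in triplicate.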"}, "[14]": {"system": "Trypanosoma cruzi", "test": "Induction of apoptosis in bloodstream trypomastigote stage of Trypanosoma cruzi Y infected in monkey LLC-MK2 cells assessed as necrotic cells at 1.2 uM measured after 24 hrs by Annexin-V-FITC/propidium iodide staining based flow cytometric method (reference value: 0.014%)", "assay_type": "functional"}, "[15]": {"system": "Trypanosoma cruzi", "test": "Induction of apoptosis in bloodstream trypomastigote stage of Trypanosoma cruzi Y infected in monkey LLC-MK2 cells assessed as necrotic cells at 2.4 uM measured after 24 hrs by Annexin-V-FITC/propidium iodide staining based flow cytometric method (reference value: 0.014%)", "assay_type": "functional"}, "[16]": {"system": "Trypanosoma cruzi", "test": "Induction of apoptosis in bloodstream trypomastigote stage of Trypanosoma cruzi Y infected in monkey LLC-MK2 cells assessed as late apoptotic cells at 1.2 uM measured after 24 hrs by Annexin-V-FITC/propidium iodide staining based flow cytometric method (reference value: 0.27%)", "assay_type": "functional"}, "[17]": {"system": "Trypanosoma cruzi", "test": "Induction of apoptosis in bloodstream trypomastigote stage of Trypanosoma cruzi Y infected in monkey LLC-MK2 cells assessed as late apoptotic cells at 2.4 uM measured after 24 hrs by Annexin-V-FITC/propidium iodide staining based flow cytometric method (reference value: 0.27%)", "assay_type": "functional"}, "[18]": {"system": "Trypanosoma cruzi", "test": "Induction of apoptosis in bloodstream trypomastigote stage of Trypanosoma cruzi Y infected in monkey LLC-MK2 cells assessed as early apoptotic cells at 1.2 uM measured after 24 hrs by Annexin-V-FITC/propidium iodide staining based flow cytometric method (reference value: 0.31%)", "assay_type": "functional"}, "[19]": {"system": "Trypanosoma cruzi", "test": "Induction of apoptosis in bloodstream trypomastigote stage of Trypanosoma cruzi Y infected in monkey LLC-MK2 cells assessed as early apoptotic cells at 2.4 uM measured after 24 hrs by Annexin-V-FITC/propidium iodide staining based flow cytometric method (reference value: 0.31%)", "assay_type": "functional"}, "[20]": {"system": "Trypanosoma cruzi", "test": "Induction of apoptosis in bloodstream trypomastigote stage of Trypanosoma cruzi Y infected in monkey LLC-MK2 cells assessed as viable cells at 1.2 uM measured after 24 hrs by Annexin-V-FITC/propidium iodide staining based flow cytometric method (reference value: 99.4%)", "assay_type": "functional"}, "[21]": {"system": "Trypanosoma cruzi", "test": "Induction of apoptosis in bloodstream trypomastigote stage of Trypanosoma cruzi Y infected in monkey LLC-MK2 cells assessed as viable cells at 2.4 uM measured after 24 hrs by Annexin-V-FITC/propidium iodide staining based flow cytometric method (reference value: 99.4%)", "assay_type": "functional"}}, "data": [{"molecule": "C/C(=N\\NC(=S)Nc1ccccc1)c1ccccn1", "values": [{"measurement": "CC50", "setting": "[1]", "result": 2.5, "unit": "µM"}, {"measurement": "CC50", "setting": "[2]", "result": 15.4, "unit": "µM"}, {"measurement": "MNTC", "setting": "[3]", "result": 21, "unit": "µM"}, {"measurement": "selectivity ratio", "setting": "[4]", "result": 8.4}, {"measurement": "Activity", "setting": "[5]", "result": 3.55, "unit": "%"}, {"measurement": "Activity", "setting": "[6]", "result": 3.6, "unit": "%"}, {"measurement": "Activity", "setting": "[7]", "result": 5.4, "unit": "%"}, {"measurement": "Activity", "setting": "[8]", "result": 36.8, "unit": "%"}, {"measurement": "Activity", "setting": "[9]", "result": 4.8, "unit": "%"}, {"measurement": "Activity", "setting": "[10]", "result": 36, "unit": "%"}]}, {"molecule": "COc1ccc(-c2cs/c(=N\\N=C(/C)c3ccccn3)n2-c2ccccc2)cc1", "values": [{"measurement": "CC50", "setting": "[1]", "result": 1.2, "unit": "µM"}, {"measurement": "CC50", "setting": "[2]", "result": 5, "unit": "µM"}, {"measurement": "MNTC", "setting": "[3]", "result": 477, "unit": "µM"}, {"measurement": "selectivity ratio", "setting": "[4]", "result": "397 to 398"}, {"measurement": "Ratio", "setting": "[11]", "result": "4 - 5"}, {"measurement": "Ratio", "setting": "[12]", "result": 10}, {"measurement": "inhibition", "setting": "[13]", "result": 48, "unit": "%"}, {"measurement": "Activity", "setting": "[14]", "result": "2.99 - 3.53%"}, {"measurement": "Activity", "setting": "[15]", "result": "2.3 - 3.48%"}, {"measurement": "Activity", "setting": "[16]", "result": "3.61 - 4.8%"}, {"measurement": "Activity", "setting": "[17]", "result": "3.67 - 4.5%"}, {"measurement": "Activity", "setting": "[18]", "result": "38.6 - 39.6%"}, {"measurement": "Activity", "setting": "[19]", "result": "36.4 - 38.9%"}, {"measurement": "Activity", "setting": "[20]", "result": 53.8, "unit": "%"}, {"measurement": "Activity", "setting": "[21]", "result": 55.2, "unit": "%"}]}]}
